ChEMBL document CHEMBL4715695, “Adamantyl-tethered-biphenylic compounds induce apoptosis in cancer cells by targeting Bcl homologs” (Bioorg Med Chem Lett, 2016)
Activity calls are given as the source filed them. The calls are words filed in the database; no cut-off is given here.

Tests used:
HepG2 [1] = assay: Cytotoxicity against human HepG2 cells assessed as reduction in cell viability measured upto 72 hrs by MTT assay; assay type: functional, cell-based; conditions: for IC50: HepG2, 72 h
Summary of the method: (§1)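 HCC cells plated at 2.5 × 10^4/mL in triplicate and exposed to a range of compound concentrations. Proliferation was read by MTT at 24, 48 and 72 h.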

L02 = assay: Cytotoxicity against human L02 cells assessed as reduction in cell viability measured upto 72 hrs by MTT assay; assay type: cell-based; conditions: l02, 72 h
Huh-7 = assay: Cytotoxicity against human HuH-7 cells assessed as reduction in cell viability measured upto 72 hrs by MTT assay; assay type: functional, cell-based; conditions: dose 10-50 µM, time hrs <=72; summary of the method: as §1
Hep 3B2 = assay: Cytotoxicity against human Hep3B cells assessed as reduction in cell viability measured upto 72 hrs by MTT assay; assay type: functional, cell-based; conditions: dose 10-50 µM, time hrs <=72; summary of the method: as §1
HepG2 [2] = assay: Induction of cell cycle arrest in human HepG2 cells assessed as increase in accumulation of SubG1 phase incubated for 48 hrs by propidium iodide staining based flow cytometry analysis; assay type: functional; conditions: dose 10-40 µM
Summary of the method: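 HepG2 cells were treated at 0, 10, 20 and 40 µM for 48 h, then ethanol-fixed and stained with propidium iodide. Cell cycle distribution, including the subG1 fraction, was analysed by flow cytometry.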

HepG2 [3] = assay: Induction of apoptosis in human HepG2 cells assessed as upregulation of Bcl-2 expression measured upto 48 hrs by Western blot analysis; assay type: functional, cell-based; conditions: time hrs <=48, in the assay text read “downregulation” for “upregulation”, TDE = time-dependent effect
Summary of the method: (§2)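 HepG2 cells were exposed to compound and harvested at 0, 12, 18, 24 and 48 h. Bcl-2 and Bcl-xL levels were detected by western blot, with β-actin as loading control.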

HepG2 [4] = assay: Induction of apoptosis in human HepG2 cells assessed as upregulation of Bcl-xl expression measured upto 48 hrs by Western blot analysis; assay type: functional, cell-based; conditions: time hrs <=48, in the assay text read “downregulation” for “upregulation”, TDE = time-dependent effect; summary of the method: as §2
MDA-MB-231 [5] = assay: Induction of apoptosis in human MBA-MB-231 cells assessed as upregulation of Bcl-2 expression measured upto 48 hrs by Western blot analysis; assay type: functional, cell-based; conditions: time hrs <=48, TDE = time-dependent effect, in the assay text read “downregulation” for “upregulation”
Summary of the method: (§3)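 Bcl-2 and Bcl-xL levels in MDA-MB-231 cells after compound treatment were assessed by western blot, with β-actin as loading control.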

MDA-MB-231 [6] = assay: Induction of apoptosis in human MBA-MB-231 cells assessed as upregulation of Bcl-xl expression measured upto 48 hrs by Western blot analysis; assay type: functional, cell-based; conditions: time hrs <=48, in the assay text read “downregulation” for “upregulation”; summary of the method: as §3
HepG2 [7] = assay: Antiproliferative activity in human HepG2 cells transfected with Bcl2 siRNA assessed as reduction in cell growth at 10 to 50 uM incubated for 24 hrs by MTT assay; assay type: functional, cell-based; conditions: dose 10-50 µM
Summary of the method: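 HepG2 cells were transfected with Bcl-2 siRNA, with control siRNA-transfected cells as the comparator. Cells were then exposed to graded compound doses, and proliferation was measured by MTT.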

HepG2 [8] = assay: Induction of apoptosis in human HepG2 cells assessed as increase in pro-caspase 3 activation measured upto 48 hrs by Western blot analysis; assay type: functional, cell-based; conditions: time hrs <=48, TDE = time-dependent effect
Summary of the method: (§4)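 Lysates of compound-treated HepG2 cells were immunoblotted for procaspase-3, PARP, survivin and cyclin D1. Full-length PARP is 116 kDa; cleavage yields 85 and 24 kDa fragments.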

HepG2 [9] = assay: Induction of apoptosis in human HepG2 cells assessed as decrease in full length PARP measured upto 48 hrs by Western blot analysis; assay type: functional, cell-based; conditions: time hrs <=48, TDE = time-dependent effect; summary of the method: as §4
HepG2 [10] = assay: Induction of apoptosis in human HepG2 cells assessed as increase in PARP cleavage measured upto 48 hrs by Western blot analysis; assay type: functional, cell-based; conditions: time hrs <=48, TDE = time-dependent effect; summary of the method: as §4
HepG2 [11] = assay: Induction of apoptosis in human HepG2 cells assessed as decrease in survivin measured upto 48 hrs by Western blot analysis; assay type: functional, cell-based; conditions: time hrs <=48; summary of the method: as §4
HepG2 [12] = assay: Induction of apoptosis in human HepG2 cells assessed as decrease in cyclin-D1 measured upto 48 hrs by Western blot analysis; assay type: functional, cell-based; conditions: time hrs <=48; summary of the method: as §4

Structure (SMILES)	IC50 (HepG2 [1])	Activity (L02)	further results
COc1ccc(-c2ccccc2Cl)cc1C12CC3CC(CC(C3)C1)C2	21.9 µM	Toxic	–
COc1ccc(C2=Cc3ccccc3C2)cc1C12CC3CC(CC(C3)C1)C2	6.9 µM	Toxic	–
COc1ccc(-c2cccc(Cl)c2)cc1C12CC3CC(CC(C3)C1)C2	–	Non-Toxic	–
COc1ccc(-c2c(F)cc(F)c(OC)c2F)cc1C12CC3CC(CC(C3)C1)C2	> 50 µM	Non-Toxic	–
CC1(C)CCC(c2ccc(Cl)cc2)=C(CN2CCN(c3ccc(C(=O)NS(=O)(=O)c4ccc(N[C@H](CCN5CCOCC5)CSc5ccccc5)c(S(=O)(=O)C(F)(F)F)c4)cc3)CC2)C1	–	–	Activity (HepG2 [1]; time hrs <=72): Dose-dependent effect; Activity (Huh-7): Dose-dependent effect; Activity (Hep 3B2): Dose-dependent effect
COc1ccc(-c2cccc3ccccc23)cc1C12CC3CC(CC(C3)C1)C2	46.2 µM	Non-Toxic	–
COc1ccc(-c2ccccc2F)cc1C12CC3CC(CC(C3)C1)C2	> 50 µM	Non-Toxic	–
COc1ccc(-c2ccc(Cl)c(C(F)(F)F)c2)cc1C12CC3CC(CC(C3)C1)C2	> 50 µM	Non-Toxic	–
COc1ccc(-c2ccccc2C#N)cc1C12CC3CC(CC(C3)C1)C2	> 50 µM	Non-Toxic	–
COc1ccc(-c2ccc(C(=O)N3CCCCC3)cc2)cc1C12CC3CC(CC(C3)C1)C2	> 50 µM	Non-Toxic	–
COc1cccc(-c2ccc(OC)c(C34CC5CC(CC(C5)C3)C4)c2)c1	> 50 µM	Non-Toxic	–
COc1ccc(-c2ccccc2)cc1C12CC3CC(CC(C3)C1)C2	> 50 µM	Non-Toxic	–
COc1ccc(-c2cccc(O)c2)cc1C12CC3CC(CC(C3)C1)C2	26.1 µM	Non-Toxic	Activity (HepG2 [2]): Dose-dependent effect; Activity (HepG2 [3]): Tde; Activity (HepG2 [4]): Tde; Activity (MDA-MB-231 [5]): Tde; Activity (MDA-MB-231 [6]): Active; inhibition (HepG2 [7]): inactive; Activity (HepG2 [8]): Tde; Activity (HepG2 [9]): Tde; Activity (HepG2 [10]): Tde; Activity (HepG2 [11]): Active; Activity (HepG2 [12]): Active
COc1ccc(-c2ccc(C(F)(F)F)cc2)cc1C12CC3CC(CC(C3)C1)C2	> 50 µM	Non-Toxic	–
COc1ccc(-c2ccccc2C)cc1C12CC3CC(CC(C3)C1)C2	49.1 µM	Non-Toxic	–
